Key:
Neuron [1] = assay: Neuronal differentiation activity assessed as increase in number of neurons at 0.1 uM in relative to control; format: functional, Homo sapiens
Method in brief: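 Neurospheres (undifferentiated aggregates containing 5–10% neural stem cells, raised with EGF and bFGF) were treated with compound and scored for differentiation into neurons. The % of neurons was compared with ethanol vehicle control, or divided by the % of neurons obtained with retinoic acid treatment. Neuron morphology was also rated qualitatively. Each compound was tested in at least three independent experiments.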

Neuron [2] = assay: Neuronal differentiation activity assessed as increase in number of neurons at 0.1 uM in relative to 5 uM retinoic acid
[3] = Inhibition of LPS-stimulated TNFalpha production in mouse MMGT12 cells after 24 hrs by ELISA; format: functional; parameters: scale not given: the % may be the effect or the level left
Method in brief: (§1)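 Mouse MMGT-12 microglial cells stimulated with LPS in the presence or absence of test compound at several concentrations. Supernatants were collected, and accumulated NO was measured at 48 h by the Griess method and secreted TNF-α at 24 h by ELISA. Data are expressed as % of the LPS-only control, as mean ± SEM of three independent experiments.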

[4] = Inhibition of LPS-stimulated nitric oxide production in mouse MMGT12 cells after 48 hrs; format: functional; parameters: scale not given: the % may be the effect or the level left; method in brief: as §1

SMILES | Activity (Neuron [1]) | Activity (Neuron [2]) | Activity [3] | Activity [4]
COc1ccc(/C=C/c2cc(OC)c(CCCCCCCCCCCCO)c(OC)c2)cc1 | 188% | – | – | –
COc1ccc(/C=C/c2cc(OC)c(CCCCCCCCCCCCCCO)c(OC)c2)cc1 | 135% | – | – | –
OCCCCCCCCCCc1c(O)cc(/C=C/c2ccc(O)cc2)cc1O | 108% | 0.53 | – | –
OCCCCCCCCCCCCCCc1c(O)cc(/C=C/c2ccc(O)cc2)cc1O | 160% | – | – | –
CCCCCCCCCCCCc1c(O)cc(/C=C/c2ccc(O)cc2)cc1O | 106% | 0.52 | – | –
COc1ccc(/C=C/c2cc(OC)c(CCCCCCCCCCO)c(OC)c2)cc1 | 147% | – | – | –
COc1ccc(/C=C/c2cc(OC)c(CCCCCCCCCCCCCCCCO)c(OC)c2)cc1 | 107% | 0.53 | – | –
OCCCCCCCCCCCCc1c(O)cc(/C=C/c2ccc(O)cc2)cc1O | 263% | – | 30% | 50%
Oc1ccc(/C=C/c2cc(O)cc(O)c2)cc1 [RESVERATROL] | 105% | 0.52 | – | –
CC1=C(/C=C/C(C)=C/C=C/C(C)=C/C(=O)O)C(C)(C)CCC1 [TRETINOIN] | 203% | – | – | –
